Test: Thermal denaturation study
Format: physicochemical
Conditions: 3 μM duplex, 10 mM sodium phosphate (pH 7.0), 100 mM NaCl; relative to siRNA 1
Method in brief: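 UV melting of duplexes at 3 μM in 10 mM sodium phosphate (pH 7.0) with 100 mM NaCl, heated at 0.5 °C min−1. ΔTm is the Tm of the peptide-conjugated duplex minus the Tm of the unmodified duplex.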

| Substance | ΔTm [Tm(siRNAmod) − Tm(siRNAunmod)] |
| --- | --- |
| 5′-GGCCUUUCACUACUCCUACTTR^E-R8A7-3′ [siRNA 3] | +0.5 °C |
| 5′-GGCCUUUCACUACUCCUACTTR^E-R8G7-3′ [siRNA 2] | +0.9 °C |
